This data set concerns the target Sulfotransferase 1A1 (Rattus norvegicus, UniProt P17988). The data set can be described thus: Ratio of kcat/Km determined for catalytic efficiency in sulfonation against AST IV. Summed up:
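Recombinant rat hepatic AST IV, expressed in E. coli and purified. Each reaction held 1.0 μg enzyme, 0.2 mM PAPS, 8.3 mM 2-mercaptoethanol, varying substrate and 0.25 M potassium phosphate at pH 7.0. Mixtures were preincubated 2 min at 37 °C, started with enzyme, run 10 min at 37 °C and stopped with methanol. Substrate-dependent PAP formation was read by HPLC and corrected with substrate-free controls. kcat is in min⁻¹ and apparent Km in M.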
Sulfotransferase 1A1, sequence (P17988 whole entry): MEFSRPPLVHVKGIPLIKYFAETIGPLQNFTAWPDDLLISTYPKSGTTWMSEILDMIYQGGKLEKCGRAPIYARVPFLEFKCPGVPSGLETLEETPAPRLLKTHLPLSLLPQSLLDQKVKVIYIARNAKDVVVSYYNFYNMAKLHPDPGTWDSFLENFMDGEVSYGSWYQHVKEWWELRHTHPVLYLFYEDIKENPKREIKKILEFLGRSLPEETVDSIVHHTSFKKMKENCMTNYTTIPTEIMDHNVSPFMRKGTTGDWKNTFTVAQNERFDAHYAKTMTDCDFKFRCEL
`CCCc1ccc(O)cc1`: the Ratio is listed as 2410. Then `Oc1ccc(C23C[C@H]4C[C@@H](C2)C[C@@H](C3)C4)cc1`, with 1600; and `ONc1ccc(Cl)cc1`, with 45.6. Then `CCCCC[C@H](O)c1ccccc1`, with 10.2. Take `OCc1ccc2ccccc2c1`: the Ratio was found to be 101. Consider `OCc1ccccc1` [BENZYL ALCOHOL], for which the Ratio came out at 20.7. For the compound `COC(=O)[C@@H](N)Cc1ccc(O)cc1` [TYROSINE METHYL ESTER], the Ratio was 3. `CC(=O)Nc1ccc(O)cc1` [ACETAMINOPHEN]: the Ratio is on record as 66.7. As for `Oc1ccc2ccccc2c1` [BETANAPHTHOL], the Ratio was determined as 4790. Consider `CN[C@@H](C)C(O)c1ccccc1` (stereo partly drawn), for which the Ratio is 0.1. On to `CN[C@H](C)[C@H](O)c1ccccc1`, for which the Ratio was 0.1. Regarding `C[C@@H](O)c1ccccc1`, the Ratio came to 0.4. Then `CCC[C@H](O)c1ccccc1`, with 0.8; and `CCCCc1ccc(CO)cc1`, with 147; and `O=C(CBr)Nc1ccc(O)cc1`, with 146. As to `CCCCCC[C@H](O)c1ccccc1`, the Ratio was 8.8. With `CCCCCCCc1ccc(CO)cc1`, the Ratio came out at 11. In the case of `CCCCCc1ccc(CO)cc1`, the Ratio came to 185.

On to `CCc1ccc(O)cc1`, for which the Ratio was 1390. Regarding `CCCCCCc1ccc(CO)cc1`, the Ratio stood at 109. Then `CCCN(O)c1ccccc1`, with 20.8; and `CCN(O)c1ccccc1`, with 14.2; and `Oc1ccccc1` [PHENOL], with 625. For the compound `CC(C)[C@H](O)c1ccccc1`, the Ratio is given as 0.2. As to `CCCCc1ccc(O)cc1`, the Ratio was determined as 2230. Then `O=[N+]([O-])c1ccc(O)c(Cl)c1`, with 190; and `CC[C@H](O)c1ccccc1`, with 1.4; and `ONc1ccccc1`, with 6.3. Then `OCc1cccc2ccccc12`, with 29.4; and `CN(O)c1ccccc1`, with 24.2; and `CCCCCCCCCc1ccc(O)cc1` [4-NONYLPHENOL], with 28.3. Then `OCc1c[nH]c2ccccc12` [INDOLE-3-CARBINOL], with 38.9. Turning to `Cc1ccc(O)cc1` [p-CRESOL], the Ratio is 1080. Then `CCCCCCCc1ccc(O)cc1`, with 73.4; and `OC1CCCc2ccccc21` (stereo not drawn), with 32.4; and `CCCCCc1ccc(O)cc1`, with 784. Then `C[C@H](O)c1ccccc1`, with 4.6; and `Oc1ccc(-c2ccccc2)cc1`, with 79.1. Then `Cc1ccc(CO)cc1`, with 28.7; and `CCCc1ccc(CO)cc1`, with 151. For `OCc1ccoc1`, the Ratio is given as 0.4. For `O=[N+]([O-])c1ccc(CO)cc1` [PARANITROBENZYL ALCOHOL], the Ratio worked out at 3.5. Then `CCCC[C@H](O)c1ccccc1`, with 103.
